Test system: Salmonella typhimurium
Experiment: Genotoxicity in Salmonella typhimurium by Ames assay
Assay type: toxicity, organism-based
Conditions: salmonella enterica subsp. enterica serovar typhimurium; call rule not given here

Row | SMILES | Activity
1 | O=S1(=O)CCCN1CC(O)Cn1c2ccccc2c2ccccc21 (stereo unspecified) | Non-toxic

Test system: not listed separately
Experiment: Mean plasma residence time in po dosed ICR mouse
Assay type: ADME, organism-based
Conditions: not given
Method in brief: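 Male ICR mice dosed orally; plasma concentrations followed to derive mean plasma residence time (h).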

Row | SMILES | MRT [h]
2 | O=S1(=O)NCCCN1CC(O)Cn1c2ccccc2c2ccccc21 (stereo unspecified) | 5.12
3 | CN(CC(O)Cn1c2ccccc2c2ccccc21)S(C)(=O)=O (stereo unspecified) | 3.01
4 | CS(=O)(=O)NCC(O)Cn1c2ccccc2c2ccccc21 (stereo unspecified) | 1.92
5 | O=S1(=O)CCCN1CC(O)Cn1c2ccccc2c2ccccc21 (stereo unspecified) | 7.63

Molecular target: Voltage-gated inwardly rectifying potassium channel KCNH2 (Homo sapiens, UniProt Q12809)
Sequence (Q12809 whole entry): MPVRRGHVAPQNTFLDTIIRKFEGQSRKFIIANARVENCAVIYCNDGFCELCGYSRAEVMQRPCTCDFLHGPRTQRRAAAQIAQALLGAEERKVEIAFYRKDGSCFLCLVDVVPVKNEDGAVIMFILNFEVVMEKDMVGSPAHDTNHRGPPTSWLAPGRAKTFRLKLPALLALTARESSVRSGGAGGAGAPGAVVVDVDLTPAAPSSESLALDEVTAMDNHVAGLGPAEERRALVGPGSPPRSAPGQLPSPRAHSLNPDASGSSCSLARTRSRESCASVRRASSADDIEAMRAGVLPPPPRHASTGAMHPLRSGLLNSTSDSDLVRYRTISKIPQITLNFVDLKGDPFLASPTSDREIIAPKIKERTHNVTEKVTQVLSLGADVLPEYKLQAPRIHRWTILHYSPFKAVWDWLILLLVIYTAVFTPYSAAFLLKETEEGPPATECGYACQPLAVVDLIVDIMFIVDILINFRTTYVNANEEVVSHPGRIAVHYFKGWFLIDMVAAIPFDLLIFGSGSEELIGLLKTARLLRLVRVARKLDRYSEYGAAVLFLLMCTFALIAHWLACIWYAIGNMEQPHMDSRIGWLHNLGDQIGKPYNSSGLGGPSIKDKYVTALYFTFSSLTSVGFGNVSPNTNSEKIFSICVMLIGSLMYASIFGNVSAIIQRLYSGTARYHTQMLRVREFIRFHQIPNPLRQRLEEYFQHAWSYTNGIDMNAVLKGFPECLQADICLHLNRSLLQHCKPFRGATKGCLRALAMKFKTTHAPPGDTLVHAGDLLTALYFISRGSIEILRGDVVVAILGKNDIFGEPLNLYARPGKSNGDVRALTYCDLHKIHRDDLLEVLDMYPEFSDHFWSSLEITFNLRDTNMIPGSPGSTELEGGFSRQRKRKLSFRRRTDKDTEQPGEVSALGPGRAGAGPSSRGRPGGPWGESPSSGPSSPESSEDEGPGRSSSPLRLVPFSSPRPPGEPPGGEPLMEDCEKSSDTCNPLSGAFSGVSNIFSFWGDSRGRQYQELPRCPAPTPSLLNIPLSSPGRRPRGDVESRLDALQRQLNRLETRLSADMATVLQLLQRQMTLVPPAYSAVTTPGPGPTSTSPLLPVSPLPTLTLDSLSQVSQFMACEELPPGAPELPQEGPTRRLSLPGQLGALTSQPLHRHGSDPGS
Experiment: Inhibition of human ERG
Conditions: not given

Row | SMILES | inhibition (INH)
6 | O=S1(=O)CCCN1CC(O)Cn1c2ccccc2c2ccccc21 (stereo unspecified) | Not Active

Test system: Mus musculus
Experiment: Antidiabetic activity in diet-induced obese C57BL/6J mouse model assessed as reduction of glucose AUC at 100 mg/kg, qd for 7 days
Assay type: functional
Parameters: scale not given: the % may be the effect or the level left
Conditions: not given
Method in brief: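 Diet-induced obese C57BL/6J mice (25 weeks old, high-fat diet for 19 weeks) dosed 100 mg/kg once daily for 7 days, then given an oral glucose tolerance test; glucose clearance expressed as percent reduction in glucose AUC.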

Row | SMILES | Activity [%]
7 | O=S1(=O)CCCN1CC(O)Cn1c2ccccc2c2ccccc21 (stereo unspecified) | 41

Molecular target: T1, Period circadian protein homolog 2 (Homo sapiens) (UniProt O15055)
T1 sequence (whole entry): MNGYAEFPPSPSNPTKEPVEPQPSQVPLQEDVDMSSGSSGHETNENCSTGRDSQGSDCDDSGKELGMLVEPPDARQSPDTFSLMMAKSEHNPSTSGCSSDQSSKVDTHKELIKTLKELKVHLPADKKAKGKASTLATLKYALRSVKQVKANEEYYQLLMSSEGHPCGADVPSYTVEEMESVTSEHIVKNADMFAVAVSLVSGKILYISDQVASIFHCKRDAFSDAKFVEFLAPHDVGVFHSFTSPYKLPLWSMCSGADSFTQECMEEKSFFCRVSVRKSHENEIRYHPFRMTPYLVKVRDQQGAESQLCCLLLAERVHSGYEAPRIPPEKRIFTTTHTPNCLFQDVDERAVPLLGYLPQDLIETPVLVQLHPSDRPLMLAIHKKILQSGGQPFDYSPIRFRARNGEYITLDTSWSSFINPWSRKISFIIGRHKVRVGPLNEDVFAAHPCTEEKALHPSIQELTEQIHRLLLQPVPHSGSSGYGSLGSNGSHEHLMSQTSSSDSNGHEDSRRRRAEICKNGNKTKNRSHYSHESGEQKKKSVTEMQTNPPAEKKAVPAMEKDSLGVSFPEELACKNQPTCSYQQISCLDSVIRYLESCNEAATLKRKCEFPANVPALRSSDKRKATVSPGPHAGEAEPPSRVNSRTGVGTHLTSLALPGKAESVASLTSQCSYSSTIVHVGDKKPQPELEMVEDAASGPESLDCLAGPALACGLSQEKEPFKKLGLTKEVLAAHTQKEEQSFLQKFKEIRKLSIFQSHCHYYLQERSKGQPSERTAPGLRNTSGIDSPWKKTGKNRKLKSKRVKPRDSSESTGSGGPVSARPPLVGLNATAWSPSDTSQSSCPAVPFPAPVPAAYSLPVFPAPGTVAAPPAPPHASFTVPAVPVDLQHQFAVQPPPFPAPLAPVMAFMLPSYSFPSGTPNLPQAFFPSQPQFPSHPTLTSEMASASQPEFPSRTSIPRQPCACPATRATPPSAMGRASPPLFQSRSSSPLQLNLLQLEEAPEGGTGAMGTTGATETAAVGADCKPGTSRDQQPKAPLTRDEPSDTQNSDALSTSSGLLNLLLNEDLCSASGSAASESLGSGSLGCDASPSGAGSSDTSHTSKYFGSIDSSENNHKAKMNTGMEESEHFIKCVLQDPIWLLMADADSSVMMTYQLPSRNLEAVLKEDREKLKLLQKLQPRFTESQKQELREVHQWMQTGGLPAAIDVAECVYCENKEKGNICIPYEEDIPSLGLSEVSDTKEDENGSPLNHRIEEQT
Experiment: Reduction of amplitude effect of PER2 in human U2OS cells harboring Per2-dLuc luciferase reporter gene assessed as effects on circadian rhythms
Assay type: cell-based
Conditions: not given
Method in brief: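 Human osteosarcoma U2OS cells carrying a Per2-dLuc luciferase reporter, treated continuously; circadian luminescence rhythm amplitude followed. 8-point threefold dilution series; EC50 taken as concentration giving 50% of the compound's own maximal response (titrations without plateau give no EC50).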

Row | SMILES | Activity
8 | O=S(=O)(C1CCCCC1)N(Cc1ccco1)CC(O)Cn1c2ccccc2c2ccccc21 (stereo unspecified) | Dose-dependent effect
9 | CCCS(=O)(=O)N(Cc1ccco1)CC(O)Cn1c2ccccc2c2ccccc21 (stereo unspecified) | Dose-dependent effect
10 | CC(C)CN(CC(O)Cn1c2ccccc2c2ccccc21)S(C)(=O)=O (stereo unspecified) | Dose-dependent effect
11 | CN1CCCN(CC(O)Cn2c3ccccc3c3ccccc32)S1(=O)=O (stereo unspecified) | Dose-dependent effect
12 | O=S(=O)(c1ccccc1)N(Cc1ccco1)CC(O)Cn1c2ccccc2c2ccccc21 (stereo unspecified) | Dose-dependent effect
13 | COCCS(=O)(=O)N(Cc1ccco1)CC(O)Cn1c2ccccc2c2ccccc21 (stereo unspecified) | Dose-dependent effect
14 | CS(=O)(=O)N(CC(O)Cn1c2ccccc2c2ccccc21)C1CCC1 (stereo unspecified) | Dose-dependent effect
15 | O=S1(=O)NCCCN1CC(O)Cn1c2ccccc2c2ccccc21 (stereo unspecified) | Dose-dependent effect
16 | CN(CC(O)Cn1c2ccccc2c2ccccc21)S(C)(=O)=O (stereo unspecified) | Dose-dependent effect
17 | CCN(CC(O)Cn1c2ccccc2c2ccccc21)S(C)(=O)=O (stereo unspecified) | Dose-dependent effect
18 | O=S1(=O)CCN1CC(O)Cn1c2ccccc2c2ccccc21 (stereo unspecified) | Dose-dependent effect
19 | CS(=O)(=O)N(CC(O)Cn1c2ccccc2c2ccccc21)C1CCC(F)(F)CC1 (stereo unspecified) | Dose-dependent effect
20 | O=S1(=O)CCCCN1CC(O)Cn1c2ccccc2c2ccccc21 (stereo unspecified) | Dose-dependent effect
21 | CS(=O)(=O)N(CC(O)Cn1c2ccccc2c2ccccc21)C1CCCCC1 (stereo unspecified) | Dose-dependent effect
22 | COCCN(CC(O)Cn1c2ccccc2c2ccccc21)S(C)(=O)=O (stereo unspecified) | Dose-dependent effect
23 | CS(=O)(=O)N(CC(O)Cn1c2ccccc2c2ccccc21)C1CC(F)(F)C1 (stereo unspecified) | Dose-dependent effect
24 | O=S1(=O)NCCN1CC(O)Cn1c2ccccc2c2ccccc21 (stereo unspecified) | Dose-dependent effect
25 | CS(=O)(=O)N(Cc1ccccc1)CC(O)Cn1c2ccccc2c2ccccc21 (stereo unspecified) | Dose-dependent effect
26 | O=S(=O)(C1CCOC1)N(Cc1ccco1)CC(O)Cn1c2ccccc2c2ccccc21 (stereo unspecified) | Dose-dependent effect
27 | CCS(=O)(=O)N(Cc1ccco1)CC(O)Cn1c2ccccc2c2ccccc21 (stereo unspecified) | Dose-dependent effect

Row | SMILES | Activity
28 | CS(=O)(=O)N(CC(O)Cn1c2ccccc2c2ccccc21)C1COC1 (stereo unspecified) | Dose-dependent effect
29 | O=S(=O)(Cc1ccccc1)N(Cc1ccco1)CC(O)Cn1c2ccccc2c2ccccc21 (stereo unspecified) | Dose-dependent effect
30 | CS(=O)(=O)N(CC(O)Cn1c2ccccc2c2ccccc21)c1ccccc1F (stereo unspecified) | Dose-dependent effect
31 | CS(=O)(=O)N(CC(O)Cn1c2ccccc2c2ccccc21)c1cccc(F)c1 (stereo unspecified) | Dose-dependent effect
32 | CS(=O)(=O)NCC(O)Cn1c2ccccc2c2ccccc21 (stereo unspecified) | Dose-dependent effect
33 | CCCCS(=O)(=O)N(Cc1ccco1)CC(O)Cn1c2ccccc2c2ccccc21 (stereo unspecified) | Dose-dependent effect
34 | CC(C)S(=O)(=O)N(Cc1ccco1)CC(O)Cn1c2ccccc2c2ccccc21 (stereo unspecified) | Dose-dependent effect
35 | CCCN(CC(O)Cn1c2ccccc2c2ccccc21)S(C)(=O)=O (stereo unspecified) | Dose-dependent effect
36 | CS(=O)(=O)N(CC(O)Cn1c2ccccc2c2ccccc21)C1CCCC1 (stereo unspecified) | Dose-dependent effect
37 | CC(C)N(CC(O)Cn1c2ccccc2c2ccccc21)S(C)(=O)=O (stereo unspecified) | Dose-dependent effect
38 | CS(=O)(=O)N(CC(O)Cn1c2ccccc2c2ccccc21)C1CC1 (stereo unspecified) | Dose-dependent effect
39 | O=S1(=O)COCCN1CC(O)Cn1c2ccccc2c2ccccc21 (stereo unspecified) | Dose-dependent effect
40 | CC(C)CS(=O)(=O)N(Cc1ccco1)CC(O)Cn1c2ccccc2c2ccccc21 (stereo unspecified) | Dose-dependent effect
41 | CS(=O)(=O)N(CC(O)Cn1c2ccccc2c2ccccc21)c1ccccc1 (stereo unspecified) | Dose-dependent effect
42 | CS(=O)(=O)N(CC(O)Cn1c2ccccc2c2ccccc21)C1CCOCC1 (stereo unspecified) | Dose-dependent effect
43 | O=S(=O)(C1CC1)N(Cc1ccco1)CC(O)Cn1c2ccccc2c2ccccc21 (stereo unspecified) | Dose-dependent effect
44 | CN1CCN(CC(O)Cn2c3ccccc3c3ccccc32)S1(=O)=O (stereo unspecified) | Dose-dependent effect
45 | O=S1(=O)CCCN1CC(O)Cn1c2ccccc2c2ccccc21 (stereo unspecified) | Dose-dependent effect
46 | CS(=O)(=O)N(CC(O)Cn1c2ccccc2c2ccccc21)c1ccc(F)cc1 (stereo unspecified) | Dose-dependent effect

Reference: ChEMBL document CHEMBL3751804, “Carbazole-containing sulfonamides and sulfamides: Discovery of cryptochrome modulators as antidiabetic agents” (Bioorg Med Chem Lett, 2016)
